Source: PubChem BioAssay
“And” between values parts separate entries of the source, which are not always exact repeats. Equal entries are not always repeated. The source made the active and inactive calls.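 Rule for the calls, unless noted: active = viability at or under a set limit in both replicates, limit being median viability minus 3 SD (cut at about 48% in these data, passing the limit was not always enough); inconclusive = at or under the limit in just one replicate; inactive = at or above the limit in both replicates.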

Assays:
[1] = Her2 expression decrease, cell viability multiplex – SKBR3 breast tumor cells, AlphaScreen, ATP viability, primary screen (AID 461;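 active = Her2 level under about 52% in both replicate screens, with viability over 70% of control, limit read from the data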;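 for Her2 level: lower value means less Her2 protein in the cells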;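 for viability: percent of carrier control wells set as 100% viability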); details: SKBR3 Her2 protein level, 18-24 h, measured here: SKBR3 viability, ATP luminescence, at 10 µM
[2] = biological target: Receptor tyrosine-protein kinase erbB-2 (Homo sapiens) (UniProt P04626); test: as above; details: 18-24 h, at 10 µM, stronger effect = lower value
Sequence of Receptor tyrosine-protein kinase erbB-2 (Homo sapiens) (P04626 whole entry, looked up): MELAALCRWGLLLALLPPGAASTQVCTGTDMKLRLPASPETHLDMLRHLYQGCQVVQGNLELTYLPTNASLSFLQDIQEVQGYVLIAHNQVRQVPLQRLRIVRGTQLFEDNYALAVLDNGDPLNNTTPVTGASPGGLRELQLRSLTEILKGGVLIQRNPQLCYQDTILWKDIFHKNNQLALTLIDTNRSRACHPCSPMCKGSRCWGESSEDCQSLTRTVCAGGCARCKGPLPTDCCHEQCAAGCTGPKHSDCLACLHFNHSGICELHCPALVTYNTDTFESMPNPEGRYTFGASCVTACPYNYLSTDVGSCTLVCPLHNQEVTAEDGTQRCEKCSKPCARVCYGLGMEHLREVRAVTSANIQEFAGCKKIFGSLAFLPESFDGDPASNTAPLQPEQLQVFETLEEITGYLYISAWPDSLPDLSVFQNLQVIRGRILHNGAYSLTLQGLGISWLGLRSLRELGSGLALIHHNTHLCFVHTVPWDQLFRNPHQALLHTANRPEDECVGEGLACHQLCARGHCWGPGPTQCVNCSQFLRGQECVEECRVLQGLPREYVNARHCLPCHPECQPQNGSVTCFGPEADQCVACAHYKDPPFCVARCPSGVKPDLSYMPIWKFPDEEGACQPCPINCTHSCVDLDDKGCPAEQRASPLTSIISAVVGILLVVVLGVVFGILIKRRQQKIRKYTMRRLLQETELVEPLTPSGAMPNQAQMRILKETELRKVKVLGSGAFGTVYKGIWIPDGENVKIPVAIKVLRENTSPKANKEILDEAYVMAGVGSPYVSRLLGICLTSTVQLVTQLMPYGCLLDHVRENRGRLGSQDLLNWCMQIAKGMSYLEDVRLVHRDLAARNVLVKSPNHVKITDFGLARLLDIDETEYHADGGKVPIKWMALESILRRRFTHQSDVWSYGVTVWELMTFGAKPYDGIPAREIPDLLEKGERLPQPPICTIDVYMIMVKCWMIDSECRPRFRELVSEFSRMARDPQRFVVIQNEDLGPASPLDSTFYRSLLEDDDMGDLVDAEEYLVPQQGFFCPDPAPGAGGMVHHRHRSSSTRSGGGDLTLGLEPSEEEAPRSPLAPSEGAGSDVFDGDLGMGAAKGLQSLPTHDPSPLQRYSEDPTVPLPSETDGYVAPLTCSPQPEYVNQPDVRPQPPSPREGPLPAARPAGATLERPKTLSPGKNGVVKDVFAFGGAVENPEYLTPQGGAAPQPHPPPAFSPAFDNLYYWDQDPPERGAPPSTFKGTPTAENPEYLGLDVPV

[3] = reduced viability of SK-BR-3 breast cancer cells – cell-based, 24 h, human, pilot screen (AID 572;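 active = viability at or below 10% of carrier control in both of two separate runs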;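 note: compound exposure lasted between 18 and 24 h rather than exactly 24 h; 100% = carrier-treated control wells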); details: SK-BR-3 viability, CellTiter-Glo luminescence, at 10 µM, stronger effect = lower value
[4] = HUVEC growth inhibition – cell-based, human, primary screen (AID 575;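 active = viability at or below 30% in both replicate assays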;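 note: 100% = median of untreated cell wells with 0.1% DMSO on each plate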); details: HUVEC proliferation, CellTiter-Glo luminescence, 72 h; at 10 µM; stronger effect = lower value
Procedure, shortened: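 Test system: primary human umbilical vein endothelial cells. Quantity: 1250 cells/well. Compound: single 10 µM dose, 0.1% DMSO, from 5x medium stock. Timing: 72 h treatment at 37 °C. Detection: ATP-based CellTiter-Glo luminescent read. Benchmarks: vehicle and MePR control wells. Format: 384-well plates coated with collagen.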

[5] = H69AR cell proliferation blockers – human, duplicate replicates, primary screen (AID 580); details: H69AR lung tumor cells viability, ATP luminescence, 72 h; at 10 µM; stronger effect = lower value;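 note: 100% = mean luminescence of untreated wells and 0% = no signal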
[6] = MRP1 drug-resistance reversers in H69AR cells – cell-based, doxorubicin co-treatment, pilot screen (AID 601;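 active = viability loss from added drug above about 55%, and viability with drug at most 40%, in both replicates, limit read from the data, passing the limit was not always enough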); details: CellTiter-Glo, 72 h, at 10 µM; for differential viability (reversal): stronger effect = higher value
[7] = yeast transport mutant growth inhibition pilot in 384-well plates, post-Golgi transport modulator project (AID 636; in the data active = inhibition above about 31%); details: absorbance 615 nm, about 18 h, stronger effect = higher value
[8] = growth suppression of yeast trafficking mutant, preliminary HTS, modulators of trafficking downstream of Golgi apparatus project, 1536-format plate, OD 615 nm (AID 637; in the data active = inhibition above about 30%); details: yeast transport mutant growth, absorbance 615 nm, 18 h; stronger effect = higher value
[9] = H69AR cells + 2 uM doxorubicin, measured here: viability with 2 uM doxorubicin, stronger effect = lower value
[10] = H69AR cells, compound alone cytotoxicity

Row | Compound | viability [1] [%] | Her2 level [2] | viability [3] | viability [4] | viability [5] | differential viability (reversal) ([6]; H69AR cells + 2 uM doxorubicin) | viability [6, 9] | viability [6, 10] | inhibition [7] | inhibition [8]
1 | CN(C#N)c1nc(N2CCOCC2)nc(N2CCOCC2)n1 | 111 | 120% (inactive) | 111% (inactive) | 81.7% (inactive) | 92.8% (inactive) | 3.22% (inactive) | 89.5% | 92.8% | -1.22% (inactive) | 6.35% (inactive)
2 | Cc1cc(C)n(-c2nnc(C)n2/N=C/c2ccccc2F)n1 | 94 | 89% (inactive) | 94% (inactive) | 110% (inactive) | 98.3% (inactive) | 13.3% (inactive) | 84.9% | 98.3% | -7.07% (inactive) | 4.59% (inactive)
3 | Cc1cc(C)n(S(=O)(=O)Cc2ccccc2)n1 | 102 | 135% (inactive) | 102% (inactive) | 97.4% (inactive) | 92.2% (inactive) | -0.205% (inactive) | 92.4% | 92.2% | -6.32% (inactive) | 4.59% (inactive)
4 | Cc1onc(-c2ccccc2)c1C(=O)Nc1ccc(S(=O)(=O)N2CCCCC2)cc1 | 95.5 | 94.5% (inactive) | 95.5% (inactive) | 58.4% (inactive) | 88.9% (inactive) | -3.39% (inactive) | 92.3% | 88.9% | -0.77% (inactive) | 1% (inactive)
5 | Nc1ccc(C(=O)O)c(O)c1 | 100 | 113% (inactive) | 100% (inactive) and 130% (inactive) | 105% (inactive) and 87.5% (inactive) | 78.2% (inactive) and 90.7% (inactive) | -28.9% (inactive) and 6.59% (inactive) | 107% and 84.1% | 78.2% and 90.7% | -1.82% (inactive) | 15.8% (inactive)
6 | Cc1ccc(-c2noc(CCC(=O)NC3CCCc4ccccc43)n2)cc1 (stereo not given) | 75 | 85.5% (inactive) | 75% (inactive) | 83.6% (inactive) | 92.5% (inactive) | 6.05% (inactive) | 86.4% | 92.5% | -4.87% (inactive) | -4.67% (inactive)
7 | COc1ccc(-c2cc(C(=O)NCc3ccc(Cl)cc3)no2)cc1OC | 92.5 | 88.5% (inactive) | 92.5% (inactive) | 83% (inactive) | 100% (inactive) | 0.66% (inactive) | 99.5% | 100% | -6.35% (inactive) | -0.33% (inactive)
8 | COc1ccc(NC(=O)CN2CCN(S(=O)(=O)c3ccc(Cl)cc3)CC2)cc1 | 92 | 76% (inactive) | 92% (inactive) | 88% (inactive) | 81.8% (inactive) | -11.3% (inactive) | 93.1% | 81.8% | -6.18% (inactive) | -11% (inactive)
9 | O=C(O)CCCC(=O)NCCc1ccncc1 | 98 | 89% (inactive) | 98% (inactive) | 97% (inactive) | 107% (inactive) | 7.97% (inactive) | 98.5% | 107% | -1.84% (inactive) | -1.27% (inactive)
10 | COc1ccc(C(=O)N(CCCO)Cc2cc3c(C)ccc(C)c3[nH]c2=O)cc1OC | 90.5 | 95% (inactive) | 90.5% (inactive) | 113% (inactive) | 95.1% (inactive) | 12.2% (inactive) | 82.9% | 95.1% | -5.06% (inactive) | 2.46% (inactive)
11 | CC(C)[C@H](NC(=O)[C@@H]1CSCN1C(=O)OC(C)(C)C)C(=O)NCC1CCC(C(=O)O)CC1 (stereo not given in full) | 105 | 104% (inactive) | 105% (inactive) | 113% (inactive) | 102% (inactive) | 2.67% (inactive) | 99.3% | 102% | -3.33% (inactive) | -3.23% (inactive)
12 | CC(=O)Nc1ccc(S(=O)(=O)N2CCC(NC(C)=O)(c3cccc(F)c3)CC2)cc1 | 89 | 79% (inactive) | 89% (inactive) | 100% (inactive) | 104% (inactive) | 13% (inactive) | 90.5% | 104% | -6.89% (inactive) | 0.82% (inactive)
13 | O=C(NCc1ccc(F)cc1)C1CCN(C(=O)NCc2ccccc2)CC1 | 115 | 110% (inactive) | 115% (inactive) | 89.8% (inactive) | 101% (inactive) | 6.81% (inactive) | 93.8% | 101% | -3.38% (inactive) | -7.17% (inactive)
14 | CN(CC(=O)Nc1nccs1)S(=O)(=O)c1ccc(F)cc1 | 82 | 114% (inactive) | 82% (inactive) | 92.1% (inactive) | 95.2% (inactive) | -7.69% (inactive) | 103% | 95.2% | 0.78% (inactive) | -4.75% (inactive)
15 | O=C(CCN1C(=O)C2C3C=CC(C3)C2C1=O)NC1CCCc2ccccc21 (stereo not given) | 81 | 90.5% (inactive) | 81% (inactive) | 76.7% (inactive) | 94.2% (inactive) | 6.45% (inactive) | 87.7% | 94.2% | -1.89% (inactive) | 5.57% (inactive)
16 | O=C(NC1CCCCC1)c1ccc(S(=O)(=O)N2CCCCC2)cc1 | 80.5 | 108% (inactive) | 80.5% (inactive) | 86% (inactive) | 74.9% (inactive) | -29.9% (inactive) | 105% | 74.9% | 4.29% (inactive) | -11.4% (inactive)
17 | Cc1ccc(-n2nc(-c3cccs3)cc2C(=O)NCC2CCCO2)c(C)c1 (stereo not given) | 122 | 100% (inactive) | 122% (inactive) | 71.3% (inactive) | 86.5% (inactive) | -14% (inactive) | 100% | 86.5% | -4.67% (inactive) | -6.72% (inactive)
18 | COc1cc2[nH]c(=O)n(CCC(=O)N3CCc4ccccc4C3)c(=O)c2cc1OC | 102 | 106% (inactive) | 102% (inactive) | 116% (inactive) | 92.4% (inactive) | -2.6% (inactive) | 95% | 92.4% | -4.73% (inactive) | -2.33% (inactive)
19 | Nn1c(SCC(=O)NC2CCCCC2)nnc1C1CC1 | 102 | 111% (inactive) | 102% (inactive) | 98.4% (inactive) | 103% (inactive) | 0.415% (inactive) | 103% | 103% | -0.52% (inactive) | 10.8% (inactive)
20 | COc1cccc(OCC(O)CN2CCN(CCO)CC2)c1 (stereo not given) | 92.5 | 96% (inactive) | 92.5% (inactive) | 101% (inactive) | 93.2% (inactive) | 1.65% (inactive) | 91.6% | 93.2% | 1.18% (inactive) | 6.39% (inactive)
21 | O=c1c2c3c(sc2n2cnnc2n1CCc1ccccc1)CCCC3 | 96.5 | 78.5% (inactive) | 96.5% (inactive) | 57.7% (inactive) | 77.1% (inactive) | 8.96% (inactive) | 68.1% | 77.1% | -3.47% (inactive) | 6.45% (inactive)
22 | Cc1cccc(-c2cc3nc4c(c(N5CCOCC5)n3n2)CCCC4)c1 | 93 | 70% (inactive) | 93% (inactive) | 71.7% (inactive) | 76% (inactive) | -2.37% (inactive) | 78.4% | 76% | -6.76% (inactive) | 2.95% (inactive)
23 | CCc1nnc(NC(=O)c2ccc(S(=O)(=O)NC3CCCCC3)cc2)s1 | 86.5 | 69.5% (inactive) | 86.5% (inactive) | 74% (inactive) | 80.1% (inactive) | 43% (inactive) | 37.1% | 80.1% | -5.68% (inactive) | -8.33% (inactive)
24 | Cc1onc(-c2ccccc2Cl)c1C(=O)Nc1cccnc1 | 102 | 72% (inactive) | 102% (inactive) | 103% (inactive) | 95.6% (inactive) | 1.41% (inactive) | 94.2% | 95.6% | -7.57% (inactive) | -1.31% (inactive)
25 | C=CCOc1ccccc1/C=c1\sc2nc(=O)c(C)nn2c1=O | 100 | 84% (inactive) | 100% (inactive) | 85.1% (inactive) | 72.6% (inactive) | -10.6% (inactive) | 83.1% | 72.6% | -8.27% (inactive) | 0.79% (inactive)
26 | CC(=O)Nn1c(C)nnc1-n1nc(C)cc1C | 126 | 112% (inactive) | 126% (inactive) | 77.5% (inactive) | 97.8% (inactive) | 4.38% (inactive) | 93.4% | 97.8% | -1.95% (inactive) | -1.64% (inactive)
27 | CC(NO)C(C)(C)NO (stereo not given) | 92 | 101% (inactive) | 92% (inactive) | 92.3% (inactive) | 100% (inactive) | 11.2% (inactive) | 89.2% | 100% | -2.67% (inactive) | 12.1% (inactive)
28 | CCOC(=O)c1cc2c(=O)n3cccc(C)c3nc2n(Cc2ccco2)c1=NC(=O)c1cccnc1 | 92.5 | 82% (inactive) | 92.5% (inactive) | 71.4% (inactive) | 80.7% (inactive) | 8.21% (inactive) | 72.4% | 80.7% | -1.71% (inactive) | 2.58% (inactive)
